From PubChem BioAssay
Most compounds without a hit are left out; they make up all but 1.7% or so of the library.
procasp7 counter: activates human procaspase-7, counter-screen for procaspase-3 activators; P55210; recombinant procaspase-7, Ac-DEVD-pNA absorbance 405 nm; D23A/D198A/D206A triple mutant, cannot self-cleave; scale: DMSO 0, 5 µM enzyme 100; activation, % at 8.5 µM; actives 0.093% (n = 330,000);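 active means percent activation above the screen-wide mean plus 3 SD, cut at about 25% in these data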
Target sequence (P55210 whole entry D23A/D198A/D206A): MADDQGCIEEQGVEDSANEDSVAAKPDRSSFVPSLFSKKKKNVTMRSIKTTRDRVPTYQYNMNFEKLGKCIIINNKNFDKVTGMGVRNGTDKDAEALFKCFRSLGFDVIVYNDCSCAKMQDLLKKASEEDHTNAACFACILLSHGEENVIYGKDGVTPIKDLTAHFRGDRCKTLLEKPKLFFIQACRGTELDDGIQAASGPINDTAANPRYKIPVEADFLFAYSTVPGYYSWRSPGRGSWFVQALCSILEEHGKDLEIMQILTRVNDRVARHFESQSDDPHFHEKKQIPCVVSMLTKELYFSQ
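System: Procaspase-7 triple mutant (PC-7 D3A); measure: % activation from two-timepoint absorbance difference, scaled to controls; times: 1 h compound preincubation, 2 h substrate cleavage, 25 °C; also added: Ac-DEVD-pNA substrate, 400 µM as added; measured by: Epi-absorbance of released pNA at 405 nm, two timepoints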
procasp3 activ: procaspase-3 (human) activation. P42574. recombinant procaspase-3 D3A, Ac-DEVD-pNA absorbance 405 nm. activation, % at 8.5 µM. actives 0.11% (n = 330,000);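 active means activation above the mean of all tested compounds plus 3 SD, cut at about 21% in these data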
Target sequence (P42574 whole entry D9A/D28A/D175A): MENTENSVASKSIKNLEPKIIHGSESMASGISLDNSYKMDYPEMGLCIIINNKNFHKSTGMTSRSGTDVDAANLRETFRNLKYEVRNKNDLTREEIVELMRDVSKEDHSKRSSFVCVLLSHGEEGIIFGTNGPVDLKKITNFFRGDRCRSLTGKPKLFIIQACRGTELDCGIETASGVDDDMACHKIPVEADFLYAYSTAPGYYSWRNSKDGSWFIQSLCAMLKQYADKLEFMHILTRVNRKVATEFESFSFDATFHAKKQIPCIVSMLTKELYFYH
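Assay system: Procaspase-3 D3A mutant, all three cleavage aspartates alanine. Buffer or medium: Zinc-free HEPES saline buffer with Triton X-100. Times: 1 h compound preincubation, 2 h substrate hydrolysis at 25 °C. Measured by: 405 nm absorbance of p-nitroaniline, reads at 0 and 120 min. Read-out basis: percent activation relative to control range. Replicates: singlicate.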
Neddyl block: cullin neddylation inhibition; TR-FRET cullin neddylation, biochemical; calls only at 25 µM; actives 0.58% (n = 360,000); AID 651699; in the data active means inhibition above about 36%
IMP-1 inhibitor: blocks Pseudomonas aeruginosa IMP-1 metallo-beta-lactamase; inhibition, % at 5.6 µM; actives 0.45% (n = 290,000); AID 1556; purified IMP-1, nitrocefin hydrolysis, epi-absorbance fluorescence;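 active means inhibition above the mean plus 3 SD of all compounds in the same screening run, cut at about 4.5% in these data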
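System: purified IMP-1; amount: IMP-1 0.2 nM before substrate addition; compound: single dose, 5.6 µM; times: 25 °C, 15 min preincubation, 25 min reaction; signal: Epi-absorbance via hydrolysed-nitrocefin quenching of white-plate fluorescence, 480/530 nm, EDTA stop; benchmarks: DMSO with and without IMP-1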
VIM-2 inh: inhibitors of Pseudomonas aeruginosa VIM-2 metallo-beta-lactamase; purified VIM-2, nitrocefin hydrolysis, epi-absorbance fluorescence; actives 0.89% (n = 290,000); inhibition, % at 5.6 µM;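 active means inhibition above the mean of all tested compounds plus 3 SD, cutoff set per screening run, cut at about 7.5% in these data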;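 further: red hydrolysis product quenches plate fluorescence so inhibitors raise well fluorescence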
PolyA inhibitor: inhibitors of polyadenylation in S. cerevisiae; activity score, % at 12 µM; actives 0.02% (n = 300,000); S. cerevisiae SKY197-pL101 polyadenylation reporter, beta-gal luminescence; efflux-impaired pdr1/pdr3 knockout yeast; score 100 = 6 SD above DMSO;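 active means lowest replicate activity score at least 50, where 100 means six control SD above control mean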;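 further: yeast exposed to compound for 9 h at 30 °C; higher score means more reporter readthrough which indicates perturbed polyadenylation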
PC3 D3A act: activates human procaspase-3, dual activator counter-screen | activation, % at 8.5 µM | AID 493114 | 290 tested, under 10 active | recombinant PC-3 D3A, Ac-DEVD-pNA absorbance 405 nm; aspartates 9, 28, 175 changed to alanine; 100% = enzyme control | shares compounds with procasp7 counter;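 active means mean percent activation across triplicates above a set limit taken from the earlier primary procaspase-3 screen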
Procasp7 act: activates human procaspase-7, confirming dual procaspase activators. shares compounds with procasp7 counter. activation, % at 8.5 µM. 290 tested, under 10 active. recombinant procaspase-7, Ac-DEVD-pNA absorbance 405 nm; D23A/D198A/D206A mutant that cannot self-cleave;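 active means mean activation above a set limit carried over from the earlier primary screen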
Hits are given with their value; – = inactive; · = no result shown.

SMILES | procasp7 counter | procasp3 activ | Neddyl block | IMP-1 inhibitor | VIM-2 inh | PolyA inhibitor | PC3 D3A act | Procasp7 act
COCCn1c(N)c(C(=O)NCC2CCCO2)c2nc3ccccc3nc21 (stereo unspecified) | – | – | · | – | – | – | · | ·
CCOC(=O)c1cc(C)sc1/N=C/C1C(=O)CC(C)(C)CC1=O | – | – | – | – | – | – | · | ·
COc1ccc(C2CC(c3ccc(C(F)(F)F)cc3)=NN2c2ccc(S(N)(=O)=O)cc2)cc1 (stereo unspecified) | 28 | 23 | · | · | · | · | – | –
CCc1ccccc1NC(=O)Nc1c(C)n(C)n(-c2ccccc2)c1=O | – | – | – | – | – | – | · | ·
Cc1ccnc(NC(=O)C2CCN(S(=O)(=O)c3cccc4nonc34)CC2)c1 | – | – | – | – | – | – | · | ·
O=C(NCN1CCN(c2ccccc2F)CC1)c1ccccc1 | – | – | – | – | – | – | · | ·
CCCCCCc1cc2cc(S(=O)(=O)c3ccc(C)cc3)c(=O)oc2cc1O | 31 | 86 | · | – | – | – | – | –
Cc1ccc2sc(NC(=O)CSc3nc(C)cc(C)c3C#N)nc2c1 | 42 | – | – | – | – | – | – | –
Cc1cccc(/C=N/NC(=O)c2ccc(NC(=O)c3ccccc3C)cc2)n1 | 34 | – | – | – | – | – | – | –
CC(OC(=O)c1cccc(N(C)C)c1)C(=O)N1CCc2ccccc2C1 (stereo unspecified) | – | – | · | · | · | · | · | ·
O=C(NNC(=O)C1CC(c2cccnc2)=NO1)Nc1ccccc1F (stereo unspecified) | 26 | – | – | – | – | – | – | –
CCC(C)Sc1cc(-c2nc3ccc(C)cn3c2NCc2ccccc2)ccc1OC (stereo unspecified) | 28 | 22 | · | · | · | – | – | –
Cc1ccc2nc(-c3ccc(NS(=O)(=O)c4ccccc4)cc3)sc2c1 | 52 | 23 | · | – | – | – | – | –
C=CCNC1=C(Cl)C(=O)N(c2cccc(Cl)c2Cl)C1=O | 32 | – | – | – | – | – | – | –
CCOP(=O)(OCC)c1nc(-c2cccc3ccccc23)oc1NCCc1ccc(OC)cc1 | 30 | 22 | · | – | – | – | – | –
COc1ccccc1[C@H]1C(c2ccccc2)=NN(c2ccccc2)[C@@H]1CO | 50 | 25 | · | · | · | · | – | –
Cc1ccc(-c2nnc(N3CCCCC3)c3ccccc23)cc1 | – | – | – | – | – | – | · | ·
NS(=O)(=O)c1ccc(N2N=C(c3ccccc3)CC2c2ccccc2)cc1 (stereo unspecified) | 63 | 37 | – | – | – | – | – | –
CCc1ccc(C2=NN(c3ccc(S(N)(=O)=O)cc3)C(c3ccc(F)cc3)C2)cc1 (stereo unspecified) | 27 | 59 | · | – | – | – | – | –
COc1ccccc1OCCn1cc(/C=C(\C#N)C(=O)NCc2ccco2)c2ccccc21 | 50 | – | – | – | – | – | – | –
COc1ccc(CN2CCN(c3nc4ccccc4s3)CC2)cc1 | · | · | – | – | – | – | · | ·
CC(C)n1cc(CN2CCCC(C(=O)Nc3cccc(-c4cc5ccccc5[nH]4)c3)C2)cn1 (stereo unspecified) | – | – | – | – | – | – | · | ·
COc1ccc(C(C(=O)NCc2ccccc2)N(C(=O)c2snc(C(N)=O)c2N)c2ccccc2OC)cc1 (stereo unspecified) | 29 | – | · | – | – | – | – | –
Cc1ccc(S(=O)(=O)N2CCCOC2CNC(=O)C(=O)NCCCn2ccnc2)cc1 (stereo unspecified) | – | – | – | – | – | – | · | ·
CCOC(=O)/C(C#N)=C/Nc1cc(OC)ccc1OC | 87 | 95 | – | – | – | – | – | –
SMILES | procasp7 counter | procasp3 activ | Neddyl block | IMP-1 inhibitor | VIM-2 inh | PolyA inhibitor | PC3 D3A act | Procasp7 act
CCN(CC)C(=O)COn1c(SCC(=O)N(CC)CC)nc2ccccc2c1=O | – | – | – | – | – | · | · | ·
CN(C)S(=O)(=O)c1ccc2nc(NC(=O)c3cccs3)sc2c1 | – | – | – | – | – | – | · | ·
O=C(Nc1ccc2c(c1)OCCO2)c1coc2ccccc2c1=O | 36 | – | – | – | – | – | – | –
O=c1[nH]c(N/N=C/c2ccc(O)cc2)nc2ccccc12 | 34 | 27 | – | – | – | – | – | –
N#Cc1c(-c2ccncc2)c2c([nH]c1=S)CCCC2 | – | – | – | – | – | – | · | ·
COC(=O)c1cc(C(=O)c2cc(Cl)ccc2O)coc1=N | – | – | – | – | – | – | · | ·
COc1ccc(C2CC(c3ccccc3F)=NN2c2ccc(S(N)(=O)=O)cc2)cc1 (stereo unspecified) | 35 | 34 | · | · | · | · | – | –
COc1ccc(N(CC(=O)Nc2ccccc2F)S(=O)(=O)c2ccc(OC)c(OC)c2)cc1 | – | – | – | – | – | – | · | ·
COc1nnc(OC)c2ccccc12 | – | – | – | – | – | – | · | ·
OCCN=C1CCCc2c1[nH]c1ccc(Cl)cc21 | – | – | – | – | – | – | · | ·
COc1c2ccccc2c(OC)c2ccccc12 | 63 | 81 | – | – | – | – | – | –
COc1ccc2c(=O)c(C(=O)O)c(-c3ccc4c(c3)OCO4)n(C)c2c1 | – | – | · | – | – | – | · | ·
NC(=O)c1nsc(C(=O)N(c2ccccc2F)C(C(=O)NCc2ccc(F)cc2)c2ccc(O)cc2)c1N (stereo unspecified) | 28 | – | – | – | – | – | – | –
O=C1c2ccccc2C(=O)N1CSc1nnc2c3ccccc3n(CCc3ccccc3)c2n1 | – | – | – | – | – | – | · | ·
Cc1ccccc1NC(=O)c1cnn(-c2ccccc2)c1C | 34 | – | – | – | – | – | – | –
NS(=O)(=O)c1ccc(N2N=C(c3ccccc3)CC2c2ccccc2Cl)cc1 (stereo unspecified) | 80 | 47 | · | · | · | · | – | –
Cc1c(NS(=O)(=O)c2ccc(C(=O)NCc3ccc(F)cc3)cc2)c(=O)n(-c2ccccc2)n1C | – | – | – | · | · | · | · | ·
Cc1cc(C)cc(NC(=O)Nc2ccc(NC(=O)c3ccccc3O)cc2)c1 | – | – | – | – | – | – | · | ·
